The subject of data set [1] is LLC-PK1. Put plainly: Apparent permeability of the compound from apical to basolateral direction in pig LLC-PK1 cells expressing human MDR1. The data set is classed as ADME, cell-based, Sus scrofa. The method, boiled down: (§1)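 MDR1-LLC-PK1 pig kidney cells expressing human MDR1; compound at 5 μM with 0.1% BSA; apparent permeability measured apical-to-basolateral and basolateral-to-apical.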

The nature of data set [2]: Aqueous solubility of the compound in PBS pH 7.4. The data set is classed as physicochemical.
Data set [3] is described as follows: Oral bioavailability in Sprague-Dawley rat at 2 mg/kg. The note with it: in vivo. Format: ADME, organism-based. The method, boiled down:
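Male Sprague-Dawley rats; oral dose 2 mg/kg in 10 mL/kg vehicle (30% hydroxypropyl-β-cyclodextrin pH 2.2 with methanesulfonic acid, or 1% Tween 80/2% HPMC pH 2.2 with HCl), compared with 0.5 mg/kg iv in DMSO.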

A short description of data set [4]: Aqueous solubility of the compound in SIF pH 6.8. Format: physicochemical.
A short description of data set [5]: Aqueous solubility of the compound in 0.01 N HCl. Format: physicochemical.
The subject of data set [6] is LLC-PK1. Put plainly: Apparent permeability of the compound from basolateral to apical direction in pig LLC-PK1 cells expressing human MDR1. The data set is classed as ADME, cell-based, Sus scrofa. The method, boiled down: as §1
The nature of data set [7]: AUC in Sprague-Dawley rat at 0.5 mg/kg, iv. Format: ADME, organism-based. Further details: dose 0.5 mg/kg, route intravenous. Particulars: plasma. The method, boiled down:
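Male Sprague-Dawley rats dosed intravenously at 0.5 mg/kg in 0.5 mL/kg of 100% DMSO; pharmacokinetic parameters derived from plasma exposure.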

For data set [8], the system named is Rattus norvegicus. Put plainly: Plasma concentration in formalin-induced Sprague-Dawley rat at 20 mg/kg, po by open-field test. Format: ADME, organism-based. On the set-up: dose 20 mg/kg, route oral. Particulars: in vivo. The method, boiled down:
(§2)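 Rats dosed orally 2 h before formalin; plasma sampled right after the formalin test (3 h post-dose) for total drug concentration.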

Data set [9] concerns Rattus norvegicus. Put plainly: Plasma concentration in formalin-induced Sprague-Dawley rat at 30 mg/kg, po by open-field test. The data set is classed as ADME, organism-based. Further details: dose 30 mg/kg, route oral. The note with it: in vivo. The method, boiled down:
as §2

For data set [10], the system named is Rattus norvegicus. Put plainly: Plasma concentration in Sprague-Dawley rat at 3 mg/kg, po by open-field test. Format: ADME, organism-based. Further details: dose 3 mg/kg, route oral. Particulars: in vivo. The method, boiled down:
(§3)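 Naive rats given oral doses of 3–30 mg/kg (n = 8 per dose), timed so recording began at the same post-dose interval as the formalin test; open-field photobeam beam breaks binned every 5 min and totalled; plasma drug measured; one-way ANOVA with Dunnett's versus vehicle.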

Data set [11] deals with Rattus norvegicus. Put plainly: Plasma concentration in formalin-induced Sprague-Dawley rat at 10 mg/kg, po by open-field test. Further details: dose 10 mg/kg, route oral. Format: ADME, organism-based. Particulars: in vivo. The method, boiled down:
as §2

The test system of another data set is Plasma. Put plainly: Unbound plasma concentration in Sprague-Dawley rat at 3 mg/kg, po. The data set is classed as ADME, organism-based. Further details: dose 3 mg/kg, route oral. The note with it: in vivo.
In data set [12] the test system is Rattus norvegicus. Put plainly: Plasma concentration in Sprague-Dawley rat at 10 mg/kg, po by open-field test. The note with it: in vivo. On the set-up: dose 10 mg/kg, route oral. Format: ADME, organism-based. The method, boiled down: as §3
The test system of data set [13] is Rattus norvegicus. Put plainly: Plasma concentration in Sprague-Dawley rat at 30 mg/kg, po by open-field test. Further details: dose 30 mg/kg, route oral. The data set is classed as ADME, organism-based. Particulars: in vivo. The method, boiled down: as §3
In data set [14] the test system is Rattus norvegicus. Put plainly: Plasma concentration in Sprague-Dawley rat at 20 mg/kg, po by open-field test. Format: ADME, organism-based. Further details: dose 20 mg/kg, route oral. Particulars: in vivo. The method, boiled down:
as §3

Data set [15] concerns Rattus norvegicus. Put plainly: Plasma concentration in formalin-induced Sprague-Dawley rat at 3 mg/kg, po by open-field test. The data set is classed as ADME, organism-based. On the set-up: dose 3 mg/kg, route oral. The note with it: in vivo. The method, boiled down: as §2

These results are taken from ChEMBL document CHEMBL1811851, “Identification of a potent, state-dependent inhibitor of Nav1.7 with oral efficacy in the formalin model of persistent pain” (J Med Chem, 2011).

In brackets after ≈: the same amount, converted by molar mass.

Regarding `CC(=O)Nc1cccc(Nc2ncnc(N3CCC(OCc4ccccc4)CC3)n2)c1`, the Papp in the data set with LLC-PK1 [1] and with LLC-PK1 [6] was 22.2 ×10⁻⁶ cm/s each time. The solubility in [2] was 15 µg/mL (≈ 35.8 µM); in [4] it was 86 µg/mL (≈ 205 µM); in data set [5], 157 µg/mL (≈ 375 µM). Moreover, in data set [3], the bioavailability stood at 19%.
With `CC(=O)Nc1cccc(Nc2ncnc(N3CCc4ccccc4C3)n2)c1`, the Papp with LLC-PK1 [1] and in the data set on LLC-PK1 [6] was 29.3 ×10⁻⁶ cm/s throughout. For the same compound, the solubility in [2] stood at 1 µg/mL (≈ 2.77 µM); in data set [4], 31 µg/mL (≈ 86 µM); in [5], 42 µg/mL (≈ 117 µM). Besides, the AUC in data set [7] is 126 ng·h/mL.
As for `CC(=O)Nc1cccc(Nc2ncnc(N3CCC(OCc4ccc(OC(F)(F)F)cc4)CC3)n2)c1C`, the concentration in the data set on Rattus norvegicus [8] is 3200 nM; in the data set on Rattus norvegicus [9], 4400 nM; in the data set with Rattus norvegicus [10], 500 nM; with Rattus norvegicus [11] it was 1400 nM; in the data set with Rattus norvegicus [12] it was 1400 nM; with Rattus norvegicus [13], 5400 nM. The concentration with Rattus norvegicus [14] was found to be 2900 nM; in the data set on Rattus norvegicus [15] it was 500 nM. In data set [3], this compound came in with a bioavailability of 67%. Also, in the data set with Plasma, the “Cp(f)” value was 14 nM.
In data set [3], `CC(=O)Nc1cccc(Nc2ncnc(N3CCC(OCc4ccc(C(F)(F)F)cc4)CC3)n2)c1C` gave a bioavailability of 27%.
Take `CC(=O)Nc1cccc(Nc2ncnc(N3CCC(Oc4ccccc4)CC3)n2)c1`: the Papp in the data set on LLC-PK1 [1] and in the data set on LLC-PK1 [6] was 26.1 ×10⁻⁶ cm/s each time. Further, the solubility is 11 µg/mL (≈ 27.2 µM) in data set [2], 110 µg/mL (≈ 272 µM) in data set [4] and more than 200 µg/mL in data set [5]. In data set [3], the bioavailability came to 52%.
